This is an account of results in ChEMBL document CHEMBL1134641, “Progress toward the development of a safe and effective agent for treating reentrant cardiac arrhythmias: synthesis and evaluation of ibutilide analogues with enhanced metabolic stability and diminished proarrhythmic potential” (2001).

Test [1] is filed under the species Canis familiaris. Nature of the test: Atrial flutter cycle length (AFCLl) measured in canine just after inducing atrial flutter (AFL) termination by the compound. It counts as functional, Canis lupus familiaris, Heart.
For test [2], the system named is Canis familiaris. In words: Atrial effective refractory period (AERP) measured in canine just after inducing atrial flutter (AFL) termination by the compound at a dose of 0.6 umol/kg. The test is classed as functional, Canis lupus familiaris, Heart.
Test [3] relates to Canis familiaris. Nature of the test: Atrial effective refractory period (AERP) measured in canine just after inducing atrial flutter (AFL) termination by the compound at a dose of 2.4 uM/kg. The test is classed as functional, Canis lupus familiaris, Heart.
The subject of test [4] is Canis familiaris. In words: Blood pressure measured in canine 24-h Infarction model at an cumulative intravenous dose of 0.72 uM/kg. It counts as functional, Canis lupus familiaris. Put shortly: (§1)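 Male mongrel dogs (16-22 kg) with LAD permanently ligated in two stages; studied 24 h later. […] given IV in sequential doses to cumulative 0.24, 0.72, 2.4 µmol/kg. Saline controls (n=8) received vehicle, then a single IV 2.4 µmol/kg dose at the end. Measurements taken at baseline and 15 min after each dose. Means ± SEM, paired t-test, p ≤ 0.05.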

Test [5] relates to Canis familiaris. In words: QT interval measured in canine 24-h Infarction model at an cumulative intravenous dose of 0.24 uM/kg. The test is classed as functional, Canis lupus familiaris. Put shortly:
(§2)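 Dogs 24 h after two-stage LAD ligation. Compound in saline given iv in sequential doses (cumulative 0.24, 0.72, 2.4 µmol/kg); saline controls then given a single 2.4 µmol/kg iv dose. HR, IVR, BP, QT, spontaneous arrhythmias/min, ERPs and MAPD90 measured at baseline and 15 min after each dose. Means ± SEM, paired t-test, p≤0.05.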

The test system of test [6] is Canis familiaris. In words: QT interval measured in canine 24-h Infarction model at an cumulative intravenous dose of 2.4 uM/kg. It counts as functional, Canis lupus familiaris. The essentials: as §2
The test system of test [7] is Canis familiaris. In words: QT interval measured in canine just after inducing atrial flutter (AFL) termination by the compound at a dose of 12.0 uM/kg. The test is classed as functional, Canis lupus familiaris, Heart. Put shortly:
(§3)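 Conscious, sling-restrained dogs with chronically implanted electrodes, studied after 2 weeks of recovery. Sustained AFL (>5 min) induced. Compound in saline given iv every 5 min to cumulative 0.024-12.0 µmol/kg. At AFL termination, HR, QT (paced cycle length 300 ms), AERP and VERP measured. Measurements then taken 3 min after each further dose. Significance p≤0.05 vs baseline.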

Test [8] relates to Canis familiaris. Nature of the test: QT interval measured in canine just after inducing atrial flutter (AFL) termination by the compound at a dose of 2.4 uM/kg. The test is classed as functional, Canis lupus familiaris, Heart. The essentials:
as §3

The subject of test [9] is Canis familiaris. In words: QT interval measured in canine just after inducing atrial flutter (AFL) termination by the compound at a dose of 9.6 uM/kg. The test is classed as functional, Canis lupus familiaris, Heart. Put shortly: as §3
Test [10] concerns Canis familiaris. In words: Atrial effective refractory period (AEPR) measured in canine 24-h Infarction model at an cumulative intravenous dose of 2.4 uM/kg. It counts as functional, Canis lupus familiaris, Cardiac atrium. Put shortly: as §1
The species entered for test [11] is Canis familiaris. Nature of the test: Atrial effective refractory period (AERP) measured in canine just after inducing atrial flutter (AFL) termination by the compound. It counts as functional, Canis lupus familiaris, Heart.
For test [12], the system named is Canis familiaris. Nature of the test: Number of canine in which sustained ventricular tachycardia (SVT) was observed in PES-induced arrhythmias at an cumulative intravenous dose of 0.72 uM/kg. The test is classed as functional, Canis lupus familiaris, Cardiac ventricle. The essentials:
(§4)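 Male mongrel dogs (16-22 kg) with LAD ligated in two stages, studied 24 h later. Programmed electrical stimulation at baseline and 15 min after each iv dose in saline (cumulative 0.24, 0.72, 2.4 µmol/kg). Saline controls then received a single 2.4 µmol/kg iv dose. Responses scored as NI (≤15 beats), NSVT (>15 beats, ends within 30 s), SVT (>30 s, needing pacing or cardioversion) or VF. A positive response was repeated.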

The test system of test [13] is Canis familiaris. Nature of the test: Number of canine in which ventricular fibrillation (VF) was observed in PES-induced arrhythmias at an cumulative intravenous dose of 0.24 uM/kg. It counts as functional, Canis lupus familiaris, Cardiac ventricle. Put shortly:
as §4

Test [14] relates to Canis familiaris. In words: Number of canine in which ventricular fibrillation (VF) was observed in PES-induced arrhythmias at an cumulative intravenous dose of 2.4 uM/kg. The test is classed as functional, Canis lupus familiaris, Cardiac ventricle. Put shortly: as §4
Test [15] has as its system Canis familiaris. Nature of the test: Spontaneous arrhythmias measured in canine 24-h Infarction model at an cumulative intravenous dose of 0.72 uM/kg. It counts as functional, Canis lupus familiaris. Put shortly:
as §2

Test [16] is filed under the species Canis familiaris. In words: Heart Rate measured in canine just after inducing atrial flutter (AFL) termination by the compound. It counts as functional, Canis lupus familiaris.
Test [17] relates to Canis familiaris. Nature of the test: Heart Rate measured in canine just after inducing atrial flutter (AFL) termination by the compound at a dose of 2.4 uM/kg. It counts as functional, Canis lupus familiaris.
In test [18] the test system is Canis familiaris. In words: Ventricular effective refractory (VEPR) period measured in canine 24-h Infarction model at an cumulative intravenous dose of 0.72 uM/kg. It counts as functional, Canis lupus familiaris, Heart. Put shortly: (§5)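 Male mongrel dogs (16-22 kg) with LAD permanently ligated in two stages, studied 24 h after ligation. Compound given in saline (6.0 µmol/mL) as sequential intravenous doses to reach cumulative 0.24, 0.72 and 2.4 µmol/kg. VERP and other measurements taken at baseline and 15 min after each dose. Saline-dosed dogs served as controls. Results are means ± SEM, paired t-test, p ≤ 0.05.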

For test [19], the system named is Canis familiaris. In words: Ventricular effective refractory (VEPR) period measured in canine 24-h Infarction model at an cumulative intravenous dose of 2.4 uM/kg. It counts as functional, Canis lupus familiaris, Heart. Put shortly: as §5
Test [20] relates to Canis familiaris. In words: Number of canine in which nonsustained ventricular tachycardia (NSVT) was observed in PES-induced arrhythmias at an cumulative intravenous dose of 2.4 uM/kg. The test is classed as functional, Canis lupus familiaris, Cardiac ventricle. Put shortly: as §4
The subject of test [21] is Canis familiaris. Nature of the test: Ventricular MAPD90 measured in canine 24-h Infarction model at an cumulative intravenous dose of 0.72 uM/kg. The test is classed as functional, Canis lupus familiaris, Heart. Put shortly: as §2
Test [22] has as its system Canis familiaris. Nature of the test: Ventricular MAPD90 measured in canine 24-h Infarction model at an cumulative intravenous dose of 2.4 uM/kg. It counts as functional, Canis lupus familiaris, Heart. Put shortly: as §2
In test [23] the test system is Canis familiaris. Nature of the test: Heart rate measured in canine 24-h Infarction model at an cumulative intravenous dose of 0.24 uM/kg. The test is classed as functional, Canis lupus familiaris. The essentials: as §1

“And” between values parts separate entries of the source, which are not always exact repeats. Equal values may be shown once.

Take `CCN(CCCCCC(C)(C)F)CCC[C@H](O)c1ccc(NS(C)(=O)=O)cc1.O=C(O)/C=C/C(=O)O`: in the test listed under Canis familiaris [1], the AFLCl was found to be 165 ms. In addition, the AERP with Canis familiaris [2] is 153 ms; in the test on Canis familiaris [3] it was 166 ms; in the test on Canis familiaris [10], 194 ms; in the test filed under Canis familiaris [11], 149 ms. Moreover, in the test with Canis familiaris [4], the BP is given as 115 mmHg. Further, the QT interval came to 211 ms with Canis familiaris [5]; 240 ms with Canis familiaris [6]; 200 ms in the test on Canis familiaris [7]; 213 ms with Canis familiaris [8]; 204 ms in the test with Canis familiaris [9]. Also, the No. of canine in the test with Canis familiaris [12] is 2; in the test on Canis familiaris [13], 0; in the test with Canis familiaris [14], 0; in the test on Canis familiaris [20], 1. Besides, the PVCs in the test on Canis familiaris [15] is 68 number min-1 and 57 number min-1. The results for the HR in the test filed under Canis familiaris [16], with Canis familiaris [17] and in the test on Canis familiaris [23] were 108 beats min-1, 113 beats min-1 and 155 beats min-1, respectively. In addition, the VERP turned out to be 170 ms in the test on Canis familiaris [18] and 185 ms with Canis familiaris [19]. Also, the results for the “Ventricular MAPD90” value in the test with Canis familiaris [21] and in the test on Canis familiaris [22] were 170 ms and 185 ms, respectively.
